Test results: ChEMBL document CHEMBL4325822, “Discovery of a tetrazolyl β-carboline with in vitro and in vivo osteoprotective activity under estrogen-deficient conditions” (Medchemcomm, 2018)
Calls of active or inactive are those of the source. The calls are words filed in the database; no cut-off is given here.

Experiments:
[1] = Antioxidant activity assessed as DPPH radical scavenging activity after 30 mins by spectrophotometric method; assay type: functional
Summary of the method: (§1)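 The compound was serially diluted from 1000 to 1.95 µg·ml⁻¹ and mixed 1:1 with DPPH in methanol. After 30 min at room temperature, absorbance was read at 517 nm. Scavenging (%) = [(Abc − Abs)/Abc] × 100, where Abc is DPPH without compound.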

Calvarial osteoblast [2] = experiment: Increase in Runx2 protein expression in Sprague-Dawley rat calvarial osteoblasts at 100 pM after 48 hrs by Western blot analysis; assay type: functional, cell-based
Summary of the method: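 Rat calvarial osteoblasts (pooled 1–2-day pups, collagenase/dispase digests) at 60–70% confluence treated 48 h. Whole-cell lysates immunoblotted with primary antibody overnight at 4 °C, then HRP secondary, with ECL detection. Densitometry gives fold change normalized to β-actin versus untreated cells. Mean ± SEM of three independent experiments.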

Rattus norvegicus [3] = experiment: Antiosteoporotic activity in Sprague-Dawley rat model of OVX-induced bone loss assessed as protection against microarchitectural deterioration by measuring trabecular separation at 5 mg/kg, po via gavage for 12 weeks by microcomputed tomographic analysis (reference value: 1.31 +/- 0.06 millimeter); assay type: functional
Summary of the method: (§2)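 Adult female Sprague-Dawley rats were ovariectomized and left 12 weeks to become osteopenic. They then received 12 weeks of once-daily oral gavage (1% gum acacia vehicle) or subcutaneous estradiol, five days a week. Femurs were collected at sacrifice and scanned by micro-CT for BMD and trabecular microarchitecture. Ten rats per group; mean ± SEM.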

[4] = Antioxidant activity assessed as SNP-induced nitric oxide free radical scavenging activity at 500 ug/ml after 150 mins by Griess reagent based method relative to control; assay type: functional
Summary of the method: (§3)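 Serial dilutions (1000 to 1.95 µg·ml⁻¹) were mixed with sodium nitroprusside (10 mM) and incubated 150 min. An equal volume of Griess reagent was added, and absorbance was read at 546 nm. Percentage scavenging was calculated relative to the control without compound.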

Rattus norvegicus [5] = experiment: Antiosteoporotic activity in Sprague-Dawley rat model of OVX-induced bone loss assessed as bone formation rate at 1 mg/kg, po via gavage for 12 weeks by microcomputed tomographic analysis (reference value: 0.171 +/- 0.005 um3/um2/day); assay type: functional
Summary of the method: (§4)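 Female Sprague-Dawley rats, 10-12 weeks old, ten per group, were ovariectomized and left 12 weeks for osteopenia. They were then dosed once daily by oral gavage for 12 weeks in 1% gum acacia vehicle. The estradiol arm received 100 µg·kg⁻¹ subcutaneously five days a week. Tetracycline and calcein were given intraperitoneally at 20 mg·kg⁻¹ each. Femur cross-sections (50 µm) were imaged by fluorescence microscopy for MAR and BFR.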

Rattus norvegicus [6] = experiment: Upregulation of OCN mRNA expression in femur bone of Sprague-Dawley rat model of OVX-induced bone loss at 1 to 5 mg/kg, po via gavage for 12 weeks by qPCR analysis; assay type: functional, organism-based
Summary of the method: (§5)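 Ovariectomized female SD rats, osteopenic after 12 weeks, dosed orally once daily for 12 weeks (1.0 or 5.0 mg·kg⁻¹·day⁻¹, 1% gum acacia vehicle); sham and OVX vehicle groups included. Femurs collected at sacrifice for qRT-PCR, analysed by the ΔΔCT method.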

Rattus norvegicus [7] = experiment: Antiosteoporotic activity in Sprague-Dawley rat model of OVX-induced bone loss assessed as bone formation rate at 5 mg/kg, po via gavage for 12 weeks by microcomputed tomographic analysis (reference value: 0.171 +/- 0.005 um3/um2/day); assay type: functional; summary of the method: as §4
Rattus norvegicus [8] = experiment: Antiosteoporotic activity in Sprague-Dawley rat model of OVX-induced bone loss assessed as restoration of bone mineral density loss in femur bone at 1 to 5 mg/kg po via gavage for 12 weeks by microcomputed tomographic analysis relative to control; assay type: functional; summary of the method: as §2
[9] = Antioxidant activity assessed as SNP-induced nitric oxide free radical scavenging activity at 1000 ug/ml after 150 mins by Griess reagent based method relative to control; assay type: functional; summary of the method: as §3
Rattus norvegicus [10] = experiment: Upregulation of BMP2 mRNA expression in femur bone of Sprague-Dawley rat model of OVX-induced bone loss at 1 to 5 mg/kg, po via gavage for 12 weeks by qPCR analysis; assay type: functional, organism-based; summary of the method: as §5
[11] = Antioxidant activity assessed as DPPH radical scavenging activity at 1.95 ug/ml after 30 mins by spectrophotometric method relative to control; assay type: functional; summary of the method: as §1
[12] = Antioxidant activity assessed as SNP-induced nitric oxide free radical scavenging activity at 250 ug/ml after 150 mins by Griess reagent based method relative to control; assay type: functional; summary of the method: as §3
[13] = Increase in Runx2 mRNA expression in Sprague-Dawley rat calvarial osteoblasts at 100 pM by RT-PCR method relative to control; assay type: functional, Calvarial osteoblast
Rattus norvegicus [14] = experiment: Antiosteoporotic activity in Sprague-Dawley rat model of OVX-induced bone loss assessed as increase in femoral bone strength by measuring stiffness at 5 mg/kg, po via gavage for 12 weeks by 3 point bending test (reference value: 122.07 +/- 12.18 N/mm); assay type: functional
Calvarial osteoblast [15] = experiment: Increase in BMP2 protein expression in Sprague-Dawley rat calvarial osteoblasts at 100 pM after 48 hrs by Western blot analysis; assay type: functional, cell-based
Summary of the method: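 Rat calvarial osteoblasts at 60-70% confluence were treated 48 h. Whole-cell lysates were blotted, blocked in 5% milk, and probed with primary antibody overnight at 4 °C, then with HRP secondary and ECL detection. Densitometry was normalized to β-actin; fold change versus untreated cells, three independent experiments, mean ± SEM.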

Calvarial osteoblast [16] = experiment: Antioxidant activity in Sprague-Dawley rat calvarial osteoblasts assessed as inhibition of TNFalpha-induced intracellular ROS production at 100 pM after 24 hrs by DCFH-DA staining based fluorescence assay; assay type: functional, cell-based
Summary of the method: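 Primary rat calvarial osteoblasts were treated 24 h, then washed twice with serum-free medium. DCFH-DA (10 µg·mL⁻¹) was added in medium with 2% serum, followed by 30 min in the dark. Fluorescence was read at Ex 485/Em 535 nm.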

Rattus norvegicus [17] = experiment: Antiosteoporotic activity in Sprague-Dawley rat model of OVX-induced bone loss assessed as increase in serum PINP level at 1 to 5 mg/kg, po via gavage for 12 weeks by ELISA; assay type: functional, organism-based
Summary of the method: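 Ovariectomy model as above: 12 weeks of osteopenia, then 12 weeks of daily gavage or subcutaneous estradiol. Serum was separated at autopsy, and CTX and PINP were measured by ELISA kits.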

Rattus norvegicus [18] = experiment: Antiosteoporotic activity in Sprague-Dawley rat model of OVX-induced bone loss assessed as increase in mineralization at 1 to 5 mg/kg, po via gavage for 12 weeks measured 18 days post last dose by alizarin red-S staining based assay relative to control; assay type: functional
Summary of the method: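 After 12 weeks of in vivo treatment of ovariectomized rats, femoral bone marrow was flushed. It was cultured 18 days in differentiation medium (10 nM dexamethasone, 10 mM β-glycerophosphate, 50 µg·mL⁻¹ ascorbic acid). Mineralized nodules were stained with alizarin red-S, and the stain was extracted for quantitation.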

[19] = target: I-kappa-B kinase (Rattus norvegicus) (UniProt Q9QY78+G3V926+Q6TMG5); experiment: Inhibition of IKK in Sprague-Dawley rat calvarial osteoblasts assessed as reduction in TNFalpha-induced NFkB nuclear translocation at 100 pM after 24 hrs by immunofluorescence assay; assay type: cell-based; conditions: Calvarial osteoblast
Summary of the method: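 Primary rat osteoblasts on chamber slides given TNFα (10 ng·ml⁻¹) for 24 h, with or without treatment. Then 4% PFA fixation, 0.1% Triton X-100, anti-NF-κB overnight, and Cy3 anti-rabbit secondary. Fluorescence imaged at excitation 552 nm, emission 570 nm.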

inhibition [19]: Active
SMILES: CCOC(=O)c1cc2c([nH]c3ccccc32)c(C(c2nnnn2C(C)(C)C)N2CCN(C)CC2)n1 (centres undefined)
Activity [1]: Dose-dependent effect | Activity (Calvarial osteoblast [2]): Active | Activity (Rattus norvegicus [3]): 0.87 mm | Activity [4]: 31.4% | Activity (Rattus norvegicus [5]): 1.032 um3/um2/day | Activity (Rattus norvegicus [6]): Active | Activity (Rattus norvegicus [7]): 0.98 um3/um2/day | Activity (Rattus norvegicus [8]): 46% | Activity [9]: 19.3% | Activity (Rattus norvegicus [10]): Active | Activity [11]: 3.34% | Activity [12]: 30.7% | fold change (FC) [13]: 1.8 - 4.6 | Activity (Rattus norvegicus [14]): 146.6 N/mm | Activity (Calvarial osteoblast [15]): Active | inhibition (Calvarial osteoblast [16]): Active | Activity (Rattus norvegicus [17]): Active | fold change (FC) (Rattus norvegicus [18]): 1.4 - 1.5
